From ChEMBL document CHEMBL1142703, “Novel ligands for the chemokine receptor-3 (CCR3): a receptor-modeling study based on 5D-QSAR” (J Med Chem, 2005)

Biological target: T1, C-C chemokine receptor type 3 (Homo sapiens, UniProt P51677)
T1 sequence (P51677 whole entry): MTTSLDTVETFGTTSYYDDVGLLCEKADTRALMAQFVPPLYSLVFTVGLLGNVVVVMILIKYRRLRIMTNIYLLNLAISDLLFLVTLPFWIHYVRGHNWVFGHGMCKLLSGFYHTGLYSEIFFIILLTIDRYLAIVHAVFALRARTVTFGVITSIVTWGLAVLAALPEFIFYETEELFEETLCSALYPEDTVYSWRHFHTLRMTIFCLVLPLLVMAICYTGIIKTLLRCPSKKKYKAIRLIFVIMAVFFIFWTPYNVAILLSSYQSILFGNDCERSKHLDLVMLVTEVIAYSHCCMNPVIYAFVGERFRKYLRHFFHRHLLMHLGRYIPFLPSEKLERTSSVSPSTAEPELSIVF
Test: Inhibition of [125I]eotaxin-1 binding to human chemokine receptor (hCCR3-C1)
Outline: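 K562 leukemia myelogenic blast cells transfected with human CCR3 (hCCR3-C1). Binding of the radioligand 125I-eotaxin-1 was measured in a scintillation proximity format. Controls: specific binding with no displacer added, and nonspecific binding with unlabeled eotaxin or test compound added. Bound radioactivity was counted by scintillation. Ki was obtained by iterative fitting of the data to a law-of-mass-action model.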

FC(F)(F)c1ccc(C(CNCCc2cc(Cl)cc(Cl)c2)N2CCN(C3CCCCC3)CC2)cc1 (stereo unspecified)
Ki: 129 nM
